# Bioassay records: PubChem, several laboratories
# Mdm2-MdmX inh = disrupts the human Mdm2-MdmX interaction; inhibition, % at 8 µM; SaOS-2 split-luciferase Mdm2/MdmX complementation, luminescence; 330,000 compounds, 3% hits;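 active = inhibition of at least 50% at 8 µM in the primary screen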
# Target sequence (O15151 whole entry, looked up): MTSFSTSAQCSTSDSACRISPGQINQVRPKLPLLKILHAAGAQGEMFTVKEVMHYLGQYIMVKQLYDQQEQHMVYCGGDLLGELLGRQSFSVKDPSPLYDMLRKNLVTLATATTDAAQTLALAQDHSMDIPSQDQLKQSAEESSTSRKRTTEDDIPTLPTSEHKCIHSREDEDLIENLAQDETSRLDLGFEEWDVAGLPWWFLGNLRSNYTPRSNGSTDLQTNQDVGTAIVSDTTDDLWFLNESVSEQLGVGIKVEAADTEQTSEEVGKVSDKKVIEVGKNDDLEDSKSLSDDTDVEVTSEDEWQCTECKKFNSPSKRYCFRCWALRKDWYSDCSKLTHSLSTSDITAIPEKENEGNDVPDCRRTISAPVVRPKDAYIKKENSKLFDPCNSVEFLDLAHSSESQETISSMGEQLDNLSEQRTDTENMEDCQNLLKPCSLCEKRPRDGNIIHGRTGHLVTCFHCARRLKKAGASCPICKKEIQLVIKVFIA
# Target sequence (Q00987 whole entry, looked up): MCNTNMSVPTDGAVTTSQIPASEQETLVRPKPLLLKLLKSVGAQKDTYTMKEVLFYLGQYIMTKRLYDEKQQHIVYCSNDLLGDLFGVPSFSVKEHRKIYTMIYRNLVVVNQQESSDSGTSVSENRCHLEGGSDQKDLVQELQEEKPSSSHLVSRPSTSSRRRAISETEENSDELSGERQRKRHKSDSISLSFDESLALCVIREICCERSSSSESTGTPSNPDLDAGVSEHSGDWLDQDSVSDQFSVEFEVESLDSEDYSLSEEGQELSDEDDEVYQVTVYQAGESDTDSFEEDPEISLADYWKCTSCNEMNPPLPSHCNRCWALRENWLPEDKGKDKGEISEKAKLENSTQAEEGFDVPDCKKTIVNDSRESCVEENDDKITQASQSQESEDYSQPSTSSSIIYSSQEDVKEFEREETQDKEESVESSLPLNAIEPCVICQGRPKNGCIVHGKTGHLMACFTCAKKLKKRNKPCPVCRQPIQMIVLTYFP
# CSC inhib = cancer stem cell inhibition; cancer stem cell-like cells viability, luminescence; inhibition, % at 7.5 µM; 300,000 compounds, 1.1% hits; in the data active = inhibition above about 75%; inconclusive = no clear call, values can overlap the other calls; tested in HMLE shEcad cells
# T cruzi repl = blocks replication of Trypanosoma cruzi; 300,000 compounds, 1.4% hits; T. cruzi beta-gal in NIH3T3, luminescence, 90 h; inhibition, % (test concentration not listed);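 active = mean inhibition across valid replicates above about 55%, limit read from the data; inconclusive = mean below that limit but half or more replicates reach it; inactive = mean below it, under half of replicates reach it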;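 also: signal also drops with host cell toxicity which is not excluded here; 0% = plate median of DMSO wells and 100% = zero luminescence signal; higher percent means less beta-gal luminescence so fewer parasites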
#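 Assay system: NIH/3T3 fibroblasts plus reporter T. cruzi. Amount: NIH/3T3 cells, 5,000 per well. Buffer or medium: DMEM, 2% fetal bovine serum. Doses: compound pinned at 50 nL/well, DMSO. Schedule: ≥90 h infection period, 3 h prior cell attachment. Signal: luminescent β-galactosidase signal after 60 min lysis. Read-out: parasite load inhibition, %.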
# Beta apoptosis = blocks beta cell apoptosis | INS-1E cytokine-induced death, ATP luminescence, 48 h; percent of positive-control rescue, neutral wells zero | protection from apoptosis, % (concentration not given with the values) | 300,000 compounds, 0.8% hits | AID 435005;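 active = Every replicate reaches about 75%, or at least half do and their mean reaches it too, limit read from the data; inconclusive = At least half of replicates reach the limit but their mean does not; inactive = Under half of replicates reach the limit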;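 also: 0% = cytokine-treated negative control wells and 100% = positive control rescue; higher means more ATP so stronger rescue from cytokine killing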
# Calb FLC = C. albicans growth modulation with fluconazole; C. albicans CaCi-2 (fluconazole-resistant clinical isolate) + fluconazole, Alamar Blue growth, 48 h; 300,000 compounds, 0.57% hits; growth inhibition, % (no concentration beside the values); AID 1979;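 active = growth inhibition above about 58% in most replicates, limit read from the data, passing the limit was not always enough; inconclusive = exactly half the replicates above a set limit; inactive = most replicates below a set limit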;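 also: all wells also contain fluconazole at 8 µg/ml as a sub-toxic cotreatment; 0% = median of DMSO wells and 100% = median of geldanamycin control wells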
# NLRP3 yeast inh = inhibitors of NALP3 inflammasome in yeast. Yeast reconstituted NLRP3/ASC/caspase-1, beta-gal luminescence, 24 h. inhibition, % at 10 µM. 330,000 compounds, 0.39% hits;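 active = inhibition of 50% or more; inactive = inhibition below 50%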;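 also: plate controls were induced DMSO wells for no effect and uninduced yeast grown without galactose for full effect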
# Mdm2-MdmX conf = confirmation of human Mdm2/MdmX interaction inhibitors | Mdm2-MdmX binding, luminescent assay | 10,000 compounds, 55% hits | inhibition, % at 8 µM | AID 489028 | shares compounds with Mdm2-MdmX inh; in the data active = inhibition above about 40%
# Full FLuc ctr = counter-screen for Mdm2/MdmX inhibitors: full-length luciferase | shares compounds with Mdm2-MdmX inh | AID 504607 | 6,200 compounds, 77% hits | SaOS-2 full-length luciferase counterscreen, luminescence | inhibition, % at 8 µM;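 active = mean inhibition at 8 µM reaching about 37%, which flags the compound as non-specific, limit read from the data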;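 also: p53-null SaOS-2 cells with luciferase driven by a doxycycline-inducible promoter; compound on cells about two nights before reading with doxycycline added after day one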
# Numbers without * were called inactive; ? = inconclusive; / = not tested or not shown. In the library only some 5.3% were active in any assay of this set; here they are far more common.
SMILES,Mdm2-MdmX inh,CSC inhib,T cruzi repl,Beta apoptosis,Calb FLC,NLRP3 yeast inh,Mdm2-MdmX conf,Full FLuc ctr
CN(C)CCCN(C(=O)c1ccc(S(=O)(=O)N2CCc3ccccc32)cc1)c1nc2ccc(Cl)cc2s1,14.6,5.1,34.5,3.7,1.7,10.4,/,/
COc1ccc(NC(=O)c2cc3c(=O)n(C)c4ccccc4c3n2C)cc1Cl,62.2*,29.8,-8.4,10.3,-8.6,8.4,25.6,/
CC(=O)N1N=C(c2ccc(C(C)(C)C)cc2)OC1(C)C,-25.5,-1.5,7.6,0.1,0.3,3.9,/,/
O=C(c1ccccc1-c1ccccc1)N1CCN(c2ccccn2)CC1,58.8*,57.9,-35.3,30.1,-1.6,7.7,58.1*,50.1*
O=C(O)c1cc([N+](=O)[O-])ccc1N1CCCCC1,-17.8,-6.8,-16.6,/,16.2,13.2,/,/
CCn1c(SCC(=O)N2CCN(c3ccc(Cl)cc3)CC2)nc2ccccc2c1=O,7.1,4.3,12.1,-5.8,1.4,23.6,/,/
Cc1cc(OCC(O)CNC(C)c2ccccc2)ccc1C(C)C (centres undefined),58.8*,8.2,45.7,-3.4,-3.5,35.4,17.3,/
Cc1cc(C)nc(N/C(=N\S(=O)(=O)Cc2ccccc2)Nc2ccccc2Br)n1,51.7*,32.7,21.3,-3.8,1.3,-10.7,55.2*,104.1*
CN(C)C=Nc1ncc2c([nH]c3ccccc32)c1C#N,72.4*,/,-10.7,-13.3,24.3,9.2,81.8*,23.0
COCCn1c(SCC(=O)Nc2ccc(F)cc2F)nc2c([nH]c3ccccc32)c1=O,55.4*,-5.9,2.3,36.9,/,16.0,53.0*,13.8
CCc1ccc(NC(=O)C(=O)NCCN2CCN(S(C)(=O)=O)CC2)cc1,15.6,/,-0.5,-1.8,-0.1,24.7,/,/
COC(=O)[C@@]1(C)[C@H]2C(=O)N(Cc3ccccc3)C(=O)[C@H]2[C@H]2CN=C(SCc3ccc(C#N)cc3)N21,70.7*,/,/,/,/,/,69.8*,51.4*
Cc1ccc(C)c(C(=O)Nc2cc(C)nn2-c2nc(C)cc(C)n2)c1,57.4*,40.7,27.5,1.6,20.8,11.5,38.6,59.6*
COc1cccc(Cn2nnc(C(=O)NCCc3ccc(Cl)cc3)c2N)c1,21.3,10.8,-7.4,-1.6,-6.1,15.6,/,/
COc1ccc(CCNS(=O)(=O)c2cc3c4c(c2)CC(=O)N4CCC3)cc1,14.8,-14.8,14.1,-0.5,-11.2,22.7,/,/
Oc1[nH]c2ccccc2c1N=Nc1nc2ccccc2s1,-3.8,2.9,11.0,-3.1,-11.4,35.5,/,/
CCC(=O)N1CC2(CC(c3cccc(NC(=O)COc4ccc(Cl)cc4)c3)=NO2)C[C@@H]1C(N)=O (some centres undefined),0.4,/,-18.3,/,3.9,22.8,/,/
CCc1ccc(S(=O)(=O)/N=C2\C=C(NS(=O)(=O)c3ccccc3)C(=O)c3ccccc32)cc1,6.6,/,-6.4,/,35.1,11.7,/,/
CNC[C@H](Cc1cccc2ccccc12)NC[C@H](CCSC)NCC1CCC(C(C)(C)C)CC1 (some centres undefined),60.2*,90.3*,/,-0.7,/,27.6,4.8,/
COc1ccc(C2=NOC(COc3ccc4c(C)cc(=O)oc4c3)C2)c(OC)c1 (centres undefined),56.0*,60.9,10.5,5.0,-0.2,19.4,56.4*,60.3*
O=C(OCC(=O)N1CCCC1=O)c1nc(Cl)c(Cl)c(Cl)c1Cl,77.3*,11.7,-15.5,-4.7,6.5,1.1,26.1,/
C[C@@H]1C=CC(=O)O[C@@H]1c1ccc(Cl)cc1,78.9*,70.2,-6.0,-26.2,-1.6,2.5,61.0*,5.5
Cc1cccc(NC(=O)CSc2nc3ccc(NC(=O)CSc4nnnn4-c4ccccc4)cc3s2)c1C,58.5*,-3.0,/,0.9,/,11.8,-5.1,/
COc1ccc(Nc2nc(Nc3ccc(OC)cc3OC)nc(N3CCN(C)CC3)n2)c(OC)c1,50.8*,3.1,23.4,-6.5,5.8,15.8,20.9,/
O=C(Nc1cccnc1Cl)c1cccs1,17.2,-5.0,-3.6,3.5,16.6,-5.0,/,/
SMILES,Mdm2-MdmX inh,CSC inhib,T cruzi repl,Beta apoptosis,Calb FLC,NLRP3 yeast inh,Mdm2-MdmX conf,Full FLuc ctr
Cc1nn(-c2ccccc2)c(Cl)c1CN(C(=O)CCl)c1cccc2ccccc12,99.2*,42.8,20.9,19.8,-10.4,16.5,99.0*,52.7*
Cc1cc2oc(=O)cc(Cn3ncc(Cl)c(Cl)c3=O)c2cc1Cl,96.3*,79.9*,57.3*,110.0*,18.4,6.1,97.7*,53.5*
COc1ccc(OC)c(NC(=S)NCc2ccc(S(N)(=O)=O)cc2)c1,3.9,-6.5,-12.1,/,9.8,18.7,/,/
CCN1CCN(c2ccc(S(=O)(=O)N3CCCCC3)cc2NC(=O)c2cc3ccccc3o2)CC1,61.5*,-3.8,76.3*,4.5,-6.6,24.7,22.8,/
COc1cccc(OCc2nnc(SCC(=O)NCc3ccco3)n2C)c1,12.9,/,5.9,-3.3,1.2,11.2,/,/
Cc1ccsc1C(=O)OCC(=O)NCCCc1ccccc1,13.7,-16.6,-5.1,-5.4,0.0,9.6,/,/
O=C1N[C@@H](Cc2ccccc2)C(=O)N2[C@H]1C[C@]1([C@]34C[C@H]5C(=O)N[C@@H](Cc6ccccc6)C(=O)N5[C@H]3N(S(=O)(=O)c3ccccc3)c3ccccc34)c3ccccc3N(S(=O)(=O)c3ccccc3)[C@H]21,3.3,-0.2,6.6,-0.2,-6.6,2.6,/,/
COC(=O)Nc1ccc2c(c1)N(C(=O)CCN1CCOCC1)c1ccccc1S2,13.4,0.1,40.2,-3.8,3.0,-16.5,/,/
Cc1nc2ccc(NC(=O)c3ccc(Cl)c(S(=O)(=O)N(C)c4ccccc4)c3)cc2s1,12.1,28.3,15.8,-4.5,-17.5,1.9,/,/
Cc1cc(C)n(-c2nc(SCCN(C)C)c3c4c(sc3n2)CCCC4)n1,92.2*,-6.3,41.0,30.5,78.8*,26.1,60.3*,71.9*
O=C(NCc1ccccc1)C1=C[C@H](c2csc3ccccc23)C[C@H](OCc2ccc(CO)cc2)O1,54.0*,14.0,41.9,23.6,-6.6,14.7,36.9,59.1*
CC(=O)c1ccc(-n2c(C)c(C(C)=O)c3cc(O)ccc32)cc1,62.3*,-9.2,1.0,-18.0,-4.0,5.3,64.7*,47.6*
CC1(C)CC[C@]2(C(=O)O)CC[C@]3(C)C(=CC[C@@H]4[C@@]5(C)CC[C@H](O[C@@H]6O[C@H](C(=O)O)[C@@H](O)[C@H](O[C@@H]7OC[C@H](O)[C@H](O)[C@H]7O)[C@H]6O)C(C)(C)[C@@H]5CC[C@]43C)[C@@H]2C1,79.2*,99.3*,/,108.6*,/,17.0,34.0,44.2*
CCSc1ccc(-c2nn(-c3ccccc3)cc2/C=C(/C#N)C(=O)NC)cc1,/,4.7,/,-1.8,/,/,/,/
CCOC(=O)C1=C(C)N=C2SC(C)C(=O)N2C1c1ccc(C(=O)OC)cc1 (centres undefined),-9.4,-12.9,12.0,-2.8,3.0,10.7,/,/
CC1=CC(=O)C2=C(C)CC[C@@H]3[C@H](OC(=O)[C@H]3C)[C@@H]12,6.2,7.4,-3.3,10.0,-0.2,5.5,/,/
CCOC(=O)C(CN1CCCC1)c1ccccc1 (centres undefined),-2.9,-1.6,-0.8,1.4,-2.3,7.3,/,/
